The record followed here is ChEMBL document CHEMBL1137584, “Constrained 7-fluorocarboxychromone-4-aminopiperidine based Melanin-concentrating hormone receptor 1 antagonists: the effects of chirality on substituted indan-1-ylamines” (Bioorg Med Chem Lett, 2007).

Each structure is given as a SMILES string. A value given as a limit tells only on which side of the number the result lay.

Series [1] has as its target Melanin-concentrating hormone receptor 1 (Homo sapiens, UniProt Q99705). Put plainly: Displacement of 125I-MCH from MCH-R1 expressed in IMR-32 cells. Type of series: cell-based. Background: In a radioligand displacement assay an active substance lowers the binding of a labelled ligand.
In series [2] the target is Melanin-concentrating hormone receptor (Homo sapiens, UniProt Q969V1+Q99705). As to the kind of experiment: Inhibition of MCH-mediated calcium release in IMR-32 cells. It counts as functional, cell-based.
Series [3] addresses Voltage-gated inwardly rectifying potassium channel KCNH2 (Homo sapiens, UniProt Q12809). Put plainly: Displacement of 3H-dofetilide from hERG-expressing HEK membrane homogenates.
In series [4] the test system is Mus musculus. Put plainly: Brain AUC in DIO mice after 10 mg/kg peroral dose. Type of series: ADME, organism-based. Details: dose 10 mg/kg, route oral. Particulars: in vivo, po. Summed up:
(§1)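 Single oral dose, 10 mg/kg in 1% Tween 80/water, to DIO mice; plasma and brain sampled over time. Cmax = average of the three mice with highest concentrations ± SEM. Mean concentration data fitted multi-exponentially; AUC0-t by linear trapezoidal rule, extrapolated to infinity with Ct/β added.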

In series [5] the test system is Mus musculus. Put plainly: Plasma Cmax in DIO mice after 10 mg/kg peroral dose. Type of series: ADME, organism-based. The arrangement: dose 10 mg/kg, route oral. Particulars: in vivo, po. Summed up:
as §1

Series [6] can be described thus: Brain Cmax in DIO mice after 10 mg/kg peroral dose. Type of series: ADME, organism-based. Details: dose 10 mg/kg, route oral. The note with it: mouse, po. The method, boiled down: as §1
In series [7] the test system is Mus musculus. Put plainly: Plasma AUC in DIO mice after 10 mg/kg peroral dose. It counts as ADME, organism-based. Details: dose 10 mg/kg, route oral. The note with it: in vivo, po. The method, boiled down:
as §1

Series [8] concerns Mus musculus. Put plainly: (§2) Half-life in plasma of DIO mice after 10 mg/kg peroral dose. It counts as ADME, organism-based. Details: dose 10 mg/kg, route oral. Particulars: in vivo, po. The method, boiled down:
as §1

Series [9] in a line: as §2. It counts as ADME, organism-based. Details: dose 10 mg/kg, route oral. Particulars: mouse, plasma, po. The method, boiled down:
as §1

Sequence of Voltage-gated inwardly rectifying potassium channel KCNH2 (Q12809 whole entry): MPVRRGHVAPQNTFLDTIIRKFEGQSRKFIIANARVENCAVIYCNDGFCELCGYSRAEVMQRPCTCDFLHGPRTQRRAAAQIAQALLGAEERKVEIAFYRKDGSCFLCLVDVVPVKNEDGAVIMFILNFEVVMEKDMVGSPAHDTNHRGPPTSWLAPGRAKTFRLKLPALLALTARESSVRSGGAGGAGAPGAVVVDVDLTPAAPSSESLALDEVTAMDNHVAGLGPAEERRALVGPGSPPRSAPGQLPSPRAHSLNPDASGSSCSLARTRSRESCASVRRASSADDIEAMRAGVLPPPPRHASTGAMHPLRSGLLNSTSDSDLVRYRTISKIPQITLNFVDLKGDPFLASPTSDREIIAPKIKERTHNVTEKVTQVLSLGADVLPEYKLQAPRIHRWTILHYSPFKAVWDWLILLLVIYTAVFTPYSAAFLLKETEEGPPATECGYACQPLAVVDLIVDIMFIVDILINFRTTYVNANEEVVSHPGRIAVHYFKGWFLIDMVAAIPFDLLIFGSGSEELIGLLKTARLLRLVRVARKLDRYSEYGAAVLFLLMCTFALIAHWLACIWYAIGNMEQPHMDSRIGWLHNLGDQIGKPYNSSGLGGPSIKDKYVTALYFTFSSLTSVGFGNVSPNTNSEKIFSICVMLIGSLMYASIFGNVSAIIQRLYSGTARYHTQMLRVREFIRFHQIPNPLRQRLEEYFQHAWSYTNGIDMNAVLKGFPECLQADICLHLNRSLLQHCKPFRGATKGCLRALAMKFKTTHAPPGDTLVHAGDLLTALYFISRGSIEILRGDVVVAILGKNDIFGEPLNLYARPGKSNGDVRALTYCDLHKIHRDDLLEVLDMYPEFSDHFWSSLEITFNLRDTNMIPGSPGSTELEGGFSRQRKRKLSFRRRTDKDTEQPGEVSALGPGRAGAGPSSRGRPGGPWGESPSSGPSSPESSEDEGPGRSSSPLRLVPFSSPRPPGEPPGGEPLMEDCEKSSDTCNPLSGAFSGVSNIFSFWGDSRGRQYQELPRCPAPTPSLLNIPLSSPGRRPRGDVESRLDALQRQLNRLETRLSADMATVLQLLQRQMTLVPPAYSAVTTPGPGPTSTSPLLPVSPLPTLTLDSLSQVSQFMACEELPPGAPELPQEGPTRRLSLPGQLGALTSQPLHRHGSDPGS
Sequence of Melanin-concentrating hormone receptor 1 (Q99705 whole entry): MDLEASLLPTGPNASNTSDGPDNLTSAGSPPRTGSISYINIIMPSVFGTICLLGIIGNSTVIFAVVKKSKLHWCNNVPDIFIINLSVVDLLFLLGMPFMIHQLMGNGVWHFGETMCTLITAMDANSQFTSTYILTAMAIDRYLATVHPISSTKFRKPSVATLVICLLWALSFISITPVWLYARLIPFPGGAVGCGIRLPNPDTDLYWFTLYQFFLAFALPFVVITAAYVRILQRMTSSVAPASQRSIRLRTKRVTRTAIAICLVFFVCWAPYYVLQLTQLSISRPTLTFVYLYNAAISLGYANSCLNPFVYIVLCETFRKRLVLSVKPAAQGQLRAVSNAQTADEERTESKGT

A word on the IC50: it is the concentration needed to halve the response being measured. Regarding `O=C1COc2cc3c(cc2N1)C(N1CCC(NC(=O)c2cc(=O)c4ccc(F)cc4o2)CC1)CC3` (centres undefined), the IC50 in series [1] was 21 nM; in [2], 95 nM; in series [3], 14600 nM.

With `O=C(NC1CCN(C2CCc3cc4oc(=O)[nH]c4cc32)CC1)c1cc(=O)c2ccc(F)cc2o1` (centres undefined), the IC50 was 11 nM in series [1], 173 nM in [2] and 25000 nM in [3].

As usually defined, the Cmax is the peak of the concentration-time curve. Regarding `CC(=O)Nc1ccc2c(c1)C(N1CCC(NC(=O)c3cc(=O)c4ccc(F)cc4o3)CC1)CC2` (single isomer, unassigned; (+)), the AUC in series [4] stood at 0.043 µg·h/g; in series [7], 3760 ng·h/mL. Further, the IC50 in [1] is 2570 nM; in series [2], over 10000 nM. Also, the Cmax in [5] came out at 1410 ng/mL; in series [6] it was 17 ng/g. The same molecule yielded a T1/2 in series [8] of 1.3 h.

What is called half-life is the time in which the quantity being followed falls by half. Higher therefore signals slow decline. With `CC(=O)Nc1ccc2c(c1)C(N1CCC(NC(=O)c3cc(=O)c4ccc(F)cc4o3)CC1)CC2` (single isomer, unassigned; (-)), the AUC in series [4] was found to be 0 µg·h/g; in [7], 41600 ng·h/mL. Moreover, the values for the IC50 in series [1] and in series [2] were 4 nM and 26 nM, respectively. This molecule also showed a Cmax in series [5] of 14600 ng/mL. In series [9], this molecule showed a half-life of 2.3 h.

On to `CC(=O)Nc1ccc2c(c1)C(N1CCC(NC(=O)c3cc(=O)c4ccc(F)cc4o3)CC1)CC2` (stereo in doubt; 16), for which the results for the IC50 in series [1] and in series [2] were 3 nM and 56 nM, respectively.

`O=C(NC1CCN(C2CCc3c2ccc2c3OCO2)CC1)c1cc(=O)c2ccc(F)cc2o1` (centres undefined): the figures for the IC50 in series [1], in series [2] and in series [3] were 76 nM, 2750 nM and 5860 nM, respectively.
